The values below come from the RNAGym collection of RNA variant scans (doi:10.1126/science.aae0568).

B1: tRNA (parent)
chain: GUUCCGUUGGCGUAAUGGUAACGCGUCUCCCUCCUAAGGAGAAGACUGCGGGUUCGAGUCCCGUACGGAACG

Fewer inactive variants are shown than the library holds.

The variants in the data set derive from B1. Briefly: yeast fitness relative to wild type (ratio to wild type); higher = fitter; tRNA-Arg(CCU), competitive growth, 37 C, YPD. The method, boiled down: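 The tRNA-Arg(CCU) gene variants were made by chemical synthesis with a 3% per-site mutation rate at 69 sites and inserted at the native genomic locus of Saccharomyces cerevisiae. After pooling, the strains were competed in YPD at 37°C for 24 hours in six parallel replicates. Gene amplicons from the start population and each end population were read by 100-nucleotide paired-end sequencing, and Darwinian fitness relative to wild type was taken from genotype frequency changes. Genotypes needed ≥ 100 starting reads, and estimates < 0.5 were set to 0.5.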
As to GUUCCGUUGGCGUAAUGGCAACGCGUCUCGCUCCUAAGGAGAAGACUGCGGGUUCGAGUCCCGUACGGAACG, the yeast fitness was determined as 0.645.
As to GUUCCGUUGGCGUAAUGGCAACGCGUCUCCCUCCUAAGGACAAGACUGCGGGUUCGAGUCCCGUACGGAACG, the yeast fitness was determined as 0.987.
The same measure for GUUCCGUUGGCGUAAUGGCAACGCGUCUCCCUCCUAAAGAAAAGACUGCGGGUUCGAGUCCCGUACGGAACG: 0.577.
The same measure for GUUCCGUUGGCGUAAUGGCAACGCGUUUCCCUCCUAAGGAGAAGACUGCGGGUUGGAGUCCCGUACGGAACG: 0.544; for GUUCCGUUGGCGUAAUGGCAACGCGUCUGCCUCCUAAGGAGAAGACUGCGGGUUCGAGUCUCGUAAGGAACG: at most 0.5; for GUUCCGUUGGCGUAAUGGCAACGCGUCUCUCUCCUAAGGAGAAGACUGCGCGUUCGAGUCCCGUACGGAACG: 0.693.
As for GUUCCGUUGGCGUAAUGGCAACGCGUCUCCCUCCUAAGGAGAAGACUGCGGGUUUGAGUCACGUACGGAACG, the yeast fitness is at most 0.5.
The same measure for GUUCCGUUGGCGUAAUGGCAACGCGUCUCACUCCUAAGGAGAAGACCGCGGGUUCGAGUCCCGUACGGAACG: 0.693.
Next, GUUCCGUUGGCGUAAUGGCAACGCGUCUCCCUAGUAAGGAGAAGACUGCGGGUUCGAGUCCCGUACGGAACG: at most 0.5; GUUCCGUUGGCGUAAUGGCAACGCGUCUCCCUCAUAAGGAGAAGACUGCGGGUUCGAGUCCCGUACGGAACG: 0.76.
The same measure for GUUCCGUUGGCGUAAUGGCAACGCGUCUCCCUCCUAAGGAGAAGACUGCGGGUUCGAGUUCUGUACGGGACG: at most 0.5; for GUUCCGUUGGCGUAAUGGCAACGCGUCUCCCUCCUAAGGAGAAGGCUGCGGGUUCGAGUCCUGUACGGAACG: 0.953; for GUUCCGUUGGCGUAAUGGCAACGCGUCUCCCUCCUAAGGAGAACACUGCGGGUUCGAAUCCCGUGCGGAACG: 0.987.
Consider GUUCCGUUGGCGUAAUGGCAACGCGUCUCGCUCCUAAGGAGAAGACUGCGGGUUCGAGCCCCGUACGGUACG, for which the yeast fitness is at most 0.5.
Next, GUUCCGUUGGCGUAAUGGCAACGCGUCUCCCUCCUAAGGAGAACACUGCGGGUUCGAGUCCCGUACGGUACG: 0.762.
Next, GUUCCGUUGGCGUAAUGGCAACGCGUAUCCCUCCUAAGGAGAAGACUGCGGGUGCGAGUCCCGUACGGAACG: at most 0.5.
GUUCCGUUGGCGUAAUGGCAACGCGUCUCCCUCCUAAGGAGAAGACUGCGGGUUAGAGUCCCGUAAGGAACG: the yeast fitness is at most 0.5.
As for GUUCCGUUGGCGUAAUGGCAAAGCGUCUCCCUCCUAAGGAGAAGACUGCGGGUUGGAGUCCUGUACGGAACG, the yeast fitness was at most 0.5.
Next, GUUCCGUUGGCGUAAUGGCAACGCGUCUCCCUCCUAAGGAGAAGACUGCGGGUUCGAGUCUCGUACGGAACG: 0.925.
As to GUUCCGUUGGCGUAAUGGCAACGCGUCUCCCUCUUAAGGAGAUGACUGCGGGUUCGAGUCCCAUACGGACCG, the yeast fitness was at most 0.5.
Next, GUUCCGUUGGCGUAAUGGCAACGCGUCUCCCUCCUAACGAGAACAAUGCGGGUUCGAGUCCCGUACGGAGCG: 0.574; GUUCCGUUGGCGUAAUGGCAACGCGUCUCCAUCCUAAGGAGAAGACUGCUGGUUCGAGUCCGGUACGGAACG: at most 0.5.
The same measure for GUUCCGUUGGCGUAAUGGCAACGCGUAUCUCUCCUAAGGAGAAGACUGCGGGUUCCAGUCCCGUACGGAACG: at most 0.5.
Take GUUCCGUUGGCGUAAUGGCAACGUGUCUCCCUCCUAAGGAGAAGACUGCGGGUUCGAGUCCCGUACGGAUCG: the yeast fitness came out at 0.849.
The same measure for GUUCCGUUGGCGUAAUGGCAACGUGUCUCCCUCCUAAGGAGAAGACUGCGGGUUCGAGUCCCGUACGGACCG: 0.755; for GUUCCGUUGGCGUAAUGGCAACGCGUAUCCCUCCUAAGGAGAGGACUGCGGGUUCGAGUCCCGUACGGAACG: 0.606.
The same measure for GUUCCGUUGGCGUAAUGGCAACGCCUCUCCCUCCUAAGGAGAAGACUGCGCGUUCGAGUUCCGUACAGAACG: 0.545; for GUUCCGUUGGCGUAAUGGCAACGCGUCUCCCUCCUAAGGAGAAGACUGCGGGUUCGAGUCCAGUACGGAACG: 0.713.
Next, GUUCCGUUGGCGUAAUGGCAACGCGUCUCCCUCCUAAGGAGAAGACUGCGGGUUCGAGUCCGGUACGGAACG: 0.832; GUUCCGUUGGCGUAAUGGCAAUGCCUGUCCCUCCUAAGGCGAAGACUGCGGGUUCGAGUCCCGUACGGAACG: 0.587.
In the case of GUUCCGUUGGCGUAAUGGCAACGCGUGUCCCUCCUAAGGAGAAGACAGCGGGUUCGAGUCCCGUACGGAACG, the yeast fitness is at most 0.5.
Consider GUUCCGUUGGCGUAAUGGCAACGGGUCUCCCUCCUAUGGAGAAGACAGCGGGUUCGAGUCCCGUGUGGAACG, for which the yeast fitness was at most 0.5.
Next, GUUCCGUUGGCGUAAUGGCAACGCGUCUCUCUCCUAAGGAGAAGACUGCGGGUUGGACUCCCGUACGGAACG: 0.533; GUUCCGUUGGCGUAAUGGCAACGCGUCUCCGUCCUAAGGAGAAGACUGCGGGUUCGAGUCCCGUUCGGAACG: 0.596.
The same measure for GUUCCGUUGGCGUAAUGGCAACGCGUCUCCCUCCUAAGGAGAAGACUGAGGGUUCGAGUCCCGUACGCAACG: at most 0.5; for GUUCCGUUGGCGUAAUGGCAACGCGUAUCCCUCCUAAGGAGAAGACUGCGGGUUCGAGUCCCGUACGGAACG: 0.987.
Next, GUUCCGUUGGCGUAAUGGCAACGCGUCUCCCUCCUAAGGAGAUGACUGCGGGUUCGAGUCCAGUACGGAACG: 0.628.
